Calls of active or inactive are those of the source. The calls are words filed in the database; no cut-off is given here.
What was measured:
[1] = system: U-87 MG; test: Effect on MMP2 expression in human U87MG cells at 10 uM measured after 24 hrs by Western blot analysis; assay type: functional, cell-based; conditions: U-87MG ATCC
[2] = system: U-87 MG; test: Cytotoxicity against human U87MG cells assessed as inhibition of cell proliferation at <IC50 treated for 24 hrs and measured after 10 days by colony formation assay relative to control
[3] = Cytotoxicity against human NU04 cells assessed as inhibition of cell growth measured after 72 hrs by MTT assay; assay type: functional, cell-based; conditions: Homo sapiens, 72 h; read-out: IC50
How it was run: (§1)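 A172 and NU04 cells were seeded at 4000 cells/well and U87MG at 5000 cells/well, incubated overnight at 37 °C, 5% CO2, then exposed to compound or vehicle for 72 h. MTT (3 mg/mL) was added for 4 h, formazan was dissolved in DMSO, and absorbance was read at 570 nm. IC50 came from nonlinear regression; mean ± SD of at least three experiments.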

[4] = system: U-87 MG; test: Induction of endoplasmic reticulum stress in human U87MG cells assessed as increase in GRP78 expression at 20 uM measured after 24 hrs by Western blot analysis; assay type: functional, cell-based; conditions: U-87MG ATCC
How it was run: (§2)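 ER-stress immunoblot: 0.5 x 10^6 U87MG cells/well treated for 24 h with 20 µM analogues, 1 µM PACMA31 or DMSO; tunicamycin 10 µg/mL for 2 or 24 h as positive control. Lysis in Tris/NaCl/Triton/SDS buffer with sonication; 30 µg protein on 10% gels, transferred to PVDF, GRP78 probed, fluorescence imaging.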

[5] = Therapeutic ratio of IC50 for HFF1 cells to IC50 for human NU04 cells
How it was run: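 Ratio of two growth-inhibition IC50s, HFF-1 normal human fibroblasts over NU04 glioma cells. Cells were grown as monolayers at 37 °C in 5% CO2, with NU04 seeded at 4000 cells/well. After overnight attachment, cells were exposed to compound or vehicle for 72 h. MTT (3 mg/mL) was added for 4 h, and formazan dissolved in DMSO was read at 570 nm. IC50s came from nonlinear regression of log concentration-response curves, with at least three independent experiments.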

[6] = system: A 172; test: Induction of endoplasmic reticulum stress in human A172 cells assessed as increase in GRP78 expression at 20 uM measured after 24 hrs by Western blot analysis; assay type: functional, cell-based
[7] = system: A 172; test: Effect on PDI expression in human A172 cells at 20 uM measured after 24 hrs by Western blot analysis; assay type: functional, cell-based
[8] = system: U-87 MG; test: Cytotoxicity against human U87MG cells assessed as inhibition of cell growth measured after 72 hrs by MTT assay; assay type: functional, cell-based, U-87MG ATCC; conditions: Homo sapiens, U-87 MG, 72 h; read-out: IC50; how it was run: as §1
[9] = system: U-87 MG; test: Inhibition of colony formation in human U87MG cells […] by crystal violet staining based assay; assay type: functional, cell-based; conditions: U-87MG ATCC
How it was run: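 Clonogenicity: U87MG cells seeded at 200 cells/well, left overnight, treated 24 h, then medium replaced and cells grown ten days. Stained 30 min with crystal violet, washed, imaged; normalized well intensity from three independent experiments.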

[10] = target: T1, Protein disulfide-isomerase (Homo sapiens, UniProt P07237); test: Binding affinity to recombinant human N-terminal His-tagged PDI expressed in Escherichia coli BL21 (DE3) pLysS assessed as change in melting temperature at 100 uM by ROX dye based thermal shift assay
How it was run: (§3)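 Purified wild-type, C53S/C397S or H256A PDI at 0.5 mg/mL in 50 mM Tris, pH 7.0, with or without 100 μM compound, was mixed with ROX dye in a 20 µL well. DMSO (5% in buffer) was the control. Samples were heated 25–99 °C at 1 °C/min, and the Boltzmann melting temperature shift versus DMSO was reported. Mean ± SD of three experiments.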
Target sequence in this assay (P07237 18-508 limits assumed): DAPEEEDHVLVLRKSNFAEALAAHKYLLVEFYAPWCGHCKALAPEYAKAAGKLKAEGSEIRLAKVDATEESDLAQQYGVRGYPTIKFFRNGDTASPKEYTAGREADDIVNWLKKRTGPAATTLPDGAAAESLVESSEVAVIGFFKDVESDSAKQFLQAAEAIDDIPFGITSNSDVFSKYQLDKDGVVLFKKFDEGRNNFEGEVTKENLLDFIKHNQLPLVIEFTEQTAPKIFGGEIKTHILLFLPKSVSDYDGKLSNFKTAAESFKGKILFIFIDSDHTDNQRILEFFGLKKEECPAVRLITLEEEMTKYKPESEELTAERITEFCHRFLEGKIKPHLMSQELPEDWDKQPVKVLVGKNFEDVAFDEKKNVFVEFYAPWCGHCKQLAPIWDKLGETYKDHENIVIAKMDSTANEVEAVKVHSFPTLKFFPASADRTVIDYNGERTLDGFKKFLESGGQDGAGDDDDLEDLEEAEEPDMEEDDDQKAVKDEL

[11] = system: U-87 MG; test: Effect on PDI expression in human U87MG cells at 20 uM measured after 24 hrs by Western blot analysis; assay type: functional, cell-based; conditions: U-87MG ATCC
[12] = target: T1, Protein disulfide-isomerase; test: Inhibition of recombinant human N-terminal His-tagged PDI expressed in Escherichia coli BL21 (DE3) pLysS assessed as reduction in enzyme-mediated bovine insulin aggregation
Target sequence in this assay (P07237 whole entry): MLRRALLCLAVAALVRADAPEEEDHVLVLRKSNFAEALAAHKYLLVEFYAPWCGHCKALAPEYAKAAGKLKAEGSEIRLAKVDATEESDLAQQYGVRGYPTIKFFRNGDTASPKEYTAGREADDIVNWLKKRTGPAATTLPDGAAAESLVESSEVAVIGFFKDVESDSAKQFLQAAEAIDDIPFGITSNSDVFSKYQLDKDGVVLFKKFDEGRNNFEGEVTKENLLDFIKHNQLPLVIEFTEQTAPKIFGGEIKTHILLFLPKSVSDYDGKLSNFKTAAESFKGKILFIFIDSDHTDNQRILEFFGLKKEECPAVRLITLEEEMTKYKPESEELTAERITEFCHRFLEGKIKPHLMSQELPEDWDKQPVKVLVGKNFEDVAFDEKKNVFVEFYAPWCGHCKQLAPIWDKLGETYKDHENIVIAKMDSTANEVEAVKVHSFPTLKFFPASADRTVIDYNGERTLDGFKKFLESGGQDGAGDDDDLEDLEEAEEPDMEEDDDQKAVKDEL

[13] = target: Eukaryotic translation initiation factor 2 subunit 1 (Homo sapiens) (UniProt P05198); test: Induction of EIF2alpha phosphorylation in human A172 cells at 20 uM measured after 2 hrs by Western blot analysis; assay type: cell-based
[14] = target: Eukaryotic translation initiation factor 2 subunit 1 (Homo sapiens) (UniProt P05198); test: Induction of EIF2alpha phosphorylation in human U87MG cells at 20 uM measured after 2 hrs by Western blot analysis; assay type: cell-based
How it was run: (§4)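 eIF2α phosphorylation in U87MG cells after 2 h with 1 µM PACMA31 or 20 µM analogues; tunicamycin 10 µg/mL as comparator. Lysates (Tris/NaCl/Triton/SDS, sonicated) quantified by BCA; 30 µg protein separated on 10% gels, blotted to PVDF, probed for phospho-eIF2α, detected by fluorescence.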

[15] = system: HFF-1; test: Cytotoxicity against HFF1 cells assessed as inhibition of cell growth measured after 72 hrs by MTT assay; assay type: cell-based; conditions: Homo sapiens, HFF-1, 72 h
How it was run: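 Cells grown as monolayers at 37 °C, 5% CO2, seeded and left overnight, then exposed to drug or vehicle for 72 h. MTT (20 μL of 3 mg/mL) added for 4 h, supernatant removed, formazan dissolved in DMSO, absorbance read at 570 nm. IC50 from nonlinear regression of log concentration–response curves; at least three independent experiments.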

[16] = system: Protein disulfide-isomerase (Homo sapiens), P07237 [H256A]; test: Inhibition of recombinant human N-terminal His-tagged PDI H256A mutant expressed in Escherichia coli BL21 (DE3) pLysS at 10 uM assessed as reduction in enzyme-mediated bovine insulin aggregation
How it was run: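 Insulin reductase assay against H256A PDI: 0.4 μM enzyme preincubated with compounds at 10 μM for 1 h at 37 °C in 100 mM sodium phosphate, 2 mM EDTA, 8 μM DTT, pH 7.0. Then 500 μM DTT and 130 μM bovine insulin added; aggregation read at 620 nm at room temperature. Activity % from OD change at 0 and 80 min, relative to PDI and DTT-only controls; three experiments.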

[17] = target: Focal adhesion kinase 1 (Homo sapiens) (UniProt Q05397); test: Effect on FAK phosphorylation in human U87MG cells at 10 uM measured after 24 hrs by Western blot analysis; assay type: cell-based
[18] = system: A 172; test: Cytotoxicity against human A172 cells assessed as inhibition of cell growth measured after 72 hrs by MTT assay; assay type: functional, cell-based; conditions: Homo sapiens, A 172, 72 h; read-out: IC50; how it was run: as §1
[19] = system: Protein disulfide-isomerase (Homo sapiens), P07237 [H256A]; test: Binding affinity to recombinant human N-terminal His-tagged PDI H256A mutant expressed in Escherichia coli BL21 (DE3) pLysS assessed as change in melting temperature at 100 uM by ROX dye based thermal shift assay; how it was run: as §3
[20] = system: U-87 MG; test: Inhibition of colony formation in human U87MG cells assessed as combination index at 1 to 30 uM measured after 24 hrs in presence of arsenic trioxide by crystal violet staining based assay; assay type: functional, U-87MG ATCC
[21] = system: A 172; test: Induction of endoplasmic reticulum stress in human A172 cells assessed as increase in GRP78 expression at 1 uM measured after 24 hrs by Western blot analysis; assay type: functional, cell-based
[22] = target: 72 kDa type IV collagenase (Homo sapiens) (UniProt P08253); test: Inhibition of MMP2 activity in human U87MG cells at 0.25 uM […] by gelatin zymographic method; assay type: cell-based
[23] = system: A 172; test: Antimigratory activity against human A172 cells at 30 uM measured after 4 hrs by Giemsa staining based transwell migration assay; assay type: functional, cell-based
How it was run: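 A172 cells (1 x 10^5) were treated with compound and seeded into inserts with 8.0 μm PET membrane in serum-free medium. DMEM with 10% FBS was in the lower well; wells without FBS served as control. After 4 h, migrated cells were Giemsa-stained and imaged at 10X, 5 fields per well.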

[24] = system: U-87 MG; test: Down regulation of MMP9 expression in human U87MG cells at 0.25 uM measured after 24 hrs by Western blot analysis; assay type: functional, cell-based; conditions: U-87MG ATCC
[25] = system: U-87 MG; test: Induction of endoplasmic reticulum stress in human U87MG cells assessed as increase in GRP78 expression at 1 uM measured after 24 hrs by Western blot analysis; assay type: functional, cell-based; conditions: U-87MG ATCC; how it was run: as §2
[26] = system: A 172; test: Antimigratory activity against human A172 cells assessed as reduction in cell migration towards wound area measured after 24 hrs by Giemsa staining based microscopic analysis; assay type: functional
How it was run: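 A172 cells plated at 50,000 cells/well, incubated overnight at 37 °C, 5% CO2, then held 24 h in serum-free DMEM. A scratch was made, compounds were added, and cells grew 24 h until DMSO-control wells closed. Cells were Giemsa-stained and imaged at 10X.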

[27] = target: T1, Protein disulfide-isomerase; test: Inhibition of recombinant human N-terminal His-tagged PDI expressed in Escherichia coli BL21 (DE3) pLysS at 100 uM measured after 1 hr by ANS dye based fluorescence spectra analysis
How it was run: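 ANS spectral scan: PDI incubated with 100 μM compounds or matching DMSO in TBS for 1 h at 37 °C. ANS then added and incubated 20 min at 25 °C in the dark. Fluorescence spectrum recorded with excitation 370 nm, emission 400–700 nm.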
Target sequence in this assay (P07237 18-508 limits assumed): as the sequence (P07237 18-508 limits assumed) above

[28] = target: Eukaryotic translation initiation factor 2 subunit 1 (Homo sapiens) (UniProt P05198); test: Induction of EIF2alpha phosphorylation in human U87MG cells at 1 uM measured after 2 hrs by Western blot analysis; assay type: cell-based; how it was run: as §4
[29] = target: Eukaryotic translation initiation factor 2 subunit 1 (Homo sapiens) (UniProt P05198); test: Induction of EIF2alpha phosphorylation in human A172 cells at 1 uM measured after 2 hrs by Western blot analysis; assay type: cell-based
[30] = target: T1, Protein disulfide-isomerase; test: Inhibition of recombinant human N-terminal His-tagged PDI expressed in Escherichia coli BL21 (DE3) pLysS assessed as reduction in enzyme-mediated bovine insulin aggregation at 40 uM measured after 1 hr in presence of 5 mM NAC
How it was run: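 Compounds pretreated with NAC for 30 min at 37 °C, then added to the insulin reductase assay at final 40 μM compound with 0, 1, 2 or 5 mM NAC. The assay uses 0.4 μM PDI preincubated 1 h at 37 °C, then DTT and bovine insulin, read at 620 nm, with % activity at 80 min.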
Target sequence in this assay (P07237 18-508 limits assumed): as above

[31] = system: U-87 MG; test: Down regulation of cleaved MMP2 expression in human U87MG cells at 0.25 uM measured after 24 hrs by Western blot analysis; assay type: functional, cell-based; conditions: U-87MG ATCC
[32] = system: D54 cell line; test: Inhibition of colony formation in 1 to 6 Gy-irradiated human D54 cells at 0.05 uM measured after 10 to 12 days by crystal violet staining based assay; assay type: functional, cell-based
How it was run: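 D54 cells irradiated at 0, 1, 2, 4 or 6 Gy and plated immediately at 200–1000 cells/well according to dose. Treated with DMSO, 0.05 μM PACMA31 or 1 μM compounds, grown 10–12 days, then colonies stained with 0.1% crystal violet.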

[33] = system: U-87 MG; test: Cytotoxicity against human U87MG cells assessed as inhibition of cell proliferation at <IC50 measured after 72 hrs by MTT assay relative to control; assay type: functional, U-87MG ATCC

Chain of Eukaryotic translation initiation factor 2 subunit 1 (Homo sapiens) (P05198 whole entry): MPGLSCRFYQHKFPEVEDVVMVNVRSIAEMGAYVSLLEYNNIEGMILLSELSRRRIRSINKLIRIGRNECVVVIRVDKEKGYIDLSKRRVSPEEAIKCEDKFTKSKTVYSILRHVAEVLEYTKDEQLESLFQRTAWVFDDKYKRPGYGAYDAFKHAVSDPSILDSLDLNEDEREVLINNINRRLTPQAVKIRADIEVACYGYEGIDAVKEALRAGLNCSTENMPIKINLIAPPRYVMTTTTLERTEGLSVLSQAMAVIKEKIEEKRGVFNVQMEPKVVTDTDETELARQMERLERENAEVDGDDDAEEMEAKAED
Chain of Protein disulfide-isomerase (Homo sapiens), P07237 [H256A] (P07237 whole entry H256A): as the sequence (P07237 whole entry) above, with H256A counted along it
Chain of 72 kDa type IV collagenase (Homo sapiens) (P08253 110-660 limits assumed): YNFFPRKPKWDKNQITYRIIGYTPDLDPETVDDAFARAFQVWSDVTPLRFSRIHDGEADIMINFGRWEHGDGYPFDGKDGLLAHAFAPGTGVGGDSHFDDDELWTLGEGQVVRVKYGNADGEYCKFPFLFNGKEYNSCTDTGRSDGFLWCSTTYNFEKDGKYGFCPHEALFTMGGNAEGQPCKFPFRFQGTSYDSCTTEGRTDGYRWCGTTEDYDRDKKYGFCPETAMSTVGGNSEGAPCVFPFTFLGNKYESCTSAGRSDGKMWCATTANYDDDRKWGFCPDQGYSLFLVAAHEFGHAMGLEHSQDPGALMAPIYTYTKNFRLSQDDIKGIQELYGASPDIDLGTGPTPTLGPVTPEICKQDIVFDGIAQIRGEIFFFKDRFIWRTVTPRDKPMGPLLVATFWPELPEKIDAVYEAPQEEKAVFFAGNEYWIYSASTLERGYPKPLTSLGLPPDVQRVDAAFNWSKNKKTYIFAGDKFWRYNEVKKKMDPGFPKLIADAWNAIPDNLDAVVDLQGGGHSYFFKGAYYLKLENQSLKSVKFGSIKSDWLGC
Chain of Focal adhesion kinase 1 (Homo sapiens) (Q05397 2-1052 limits assumed): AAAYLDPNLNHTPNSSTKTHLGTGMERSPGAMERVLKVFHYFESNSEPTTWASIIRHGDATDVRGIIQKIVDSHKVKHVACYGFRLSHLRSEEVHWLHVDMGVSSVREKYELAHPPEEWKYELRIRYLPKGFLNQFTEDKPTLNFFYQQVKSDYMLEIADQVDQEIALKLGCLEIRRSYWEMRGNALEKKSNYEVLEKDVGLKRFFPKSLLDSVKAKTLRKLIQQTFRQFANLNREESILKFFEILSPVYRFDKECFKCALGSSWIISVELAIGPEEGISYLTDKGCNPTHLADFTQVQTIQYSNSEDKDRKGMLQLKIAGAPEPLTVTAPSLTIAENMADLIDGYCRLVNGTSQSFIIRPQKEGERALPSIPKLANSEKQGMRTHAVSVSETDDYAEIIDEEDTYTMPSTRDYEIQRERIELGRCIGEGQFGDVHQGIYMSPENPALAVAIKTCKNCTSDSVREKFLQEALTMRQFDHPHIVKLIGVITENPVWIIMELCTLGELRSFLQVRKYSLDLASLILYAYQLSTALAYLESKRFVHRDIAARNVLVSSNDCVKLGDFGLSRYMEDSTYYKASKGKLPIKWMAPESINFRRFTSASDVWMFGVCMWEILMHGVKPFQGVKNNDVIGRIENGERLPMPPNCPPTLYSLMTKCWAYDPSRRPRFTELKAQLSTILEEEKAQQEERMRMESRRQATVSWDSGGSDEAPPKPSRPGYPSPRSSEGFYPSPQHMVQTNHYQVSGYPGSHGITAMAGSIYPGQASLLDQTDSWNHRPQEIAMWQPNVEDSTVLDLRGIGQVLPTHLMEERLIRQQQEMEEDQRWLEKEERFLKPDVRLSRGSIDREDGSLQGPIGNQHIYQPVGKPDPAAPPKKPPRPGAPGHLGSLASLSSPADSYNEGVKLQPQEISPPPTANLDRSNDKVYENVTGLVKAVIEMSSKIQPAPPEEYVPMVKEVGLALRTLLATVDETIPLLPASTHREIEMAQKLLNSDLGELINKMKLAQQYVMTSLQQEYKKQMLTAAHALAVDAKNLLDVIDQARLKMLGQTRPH

O=C(/C=C/c1ccc(-c2ccncc2)cc1)c1cccc(O)c1
Activity [1]: inactive
inhibition (INH) [2]: >50%
IC50 [3]: 3.8 µM
Activity [4]: Active
Ratio IC50 [5]: 8.39
Activity [6]: Active
Activity [7]: inactive
IC50 [8]: 24.9 µM
inhibition [9]: Dose-dependent effect
ΔTm [10]: 0.34 °C
Activity [11]: inactive
IC50 [12]: 0.21 µM
Activity [13]: Active
Activity [14]: Active
IC50 [15]: 31.8 µM
inhibition [16]: inactive
Activity [17]: inactive
IC50 [18]: 11.3 µM

C[C@]12CC[C@@H]3c4ccc(O)cc4CC[C@H]3[C@@H]1CC[C@@H]2O
Activity [19]: inactive

N#Cc1cccc(/C=C/C(=O)c2ccc(S(N)(=O)=O)cc2)c1
CI [20]: <1
IC50 [12]: 6.64 µM

C#CC(=O)N(c1ccc(OC)cc1OC)C(C(=O)NCC(=O)OCC)c1cccs1 (centres undefined)
Activity [21]: Active
inhibition [22]: Active
Activity [23]: Active
Activity [24]: Active
Activity [25]: Active
Activity [26]: Dose-dependent effect
inhibition [27]: inactive
inhibition [9]: Dose-dependent effect
ΔTm [10]: 0.03 °C
Activity [28]: inactive
IC50 [12]: 10.8 µM
Activity [29]: inactive
inhibition [30]: inactive
Activity [31]: Active
inhibition [32]: inactive

CCN(CC)S(=O)(=O)c1ccc(C(=O)/C=C/c2cccc(C#N)c2)cc1
IC50 [3]: 19.9 µM
IC50 [8]: 17.7 µM
CI [20]: <1
IC50 [12]: 1.23 µM
inhibition (INH) [33]: >50%
IC50 [18]: 26.4 µM

CN(C)S(=O)(=O)c1ccc(C(=O)/C=C/c2cccc(C#N)c2)cc1
CI [20]: <1
IC50 [12]: 6.23 µM

Source: ChEMBL document CHEMBL4390639, “Design, Synthesis, and Biological Evaluation of Novel Allosteric Protein Disulfide Isomerase Inhibitors” (J Med Chem, 2019)
